A short description of data set [1]: Stability in Sprague-Dawley rat plasma. The data set is classed as ADME, cell-free.
Data set [2] addresses ATP-dependent translocase ABCB1 (Homo sapiens, UniProt P08183). The data set is described as follows: Inhibition of P-gp (unknown origin) at 10 uM. The class given is ADME.
Data set [3] has as its system Rattus norvegicus. The data set is described as follows: Effect on spontaneous locomotor activity in Sprague-Dawley rat assessed as locomotor counts at 10 mg/kg, po monitored over 10 mins period. The class given is ADME, organism-based. The note with it: in vivo. In short, it runs like this:
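Male Sprague Dawley rats (175–200 g) received vehicle (0.5% methylcellulose) or 10 mg/kg orally. Four hours later, spontaneous locomotor frequency was recorded for 10 min in a vibration-sensing Laboras cage system; n = 10 per group.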

Data set [4] concerns the target T1, Solute carrier family 22 member 2 (Homo sapiens, UniProt O15244).
T1 sequence (O15244 whole entry): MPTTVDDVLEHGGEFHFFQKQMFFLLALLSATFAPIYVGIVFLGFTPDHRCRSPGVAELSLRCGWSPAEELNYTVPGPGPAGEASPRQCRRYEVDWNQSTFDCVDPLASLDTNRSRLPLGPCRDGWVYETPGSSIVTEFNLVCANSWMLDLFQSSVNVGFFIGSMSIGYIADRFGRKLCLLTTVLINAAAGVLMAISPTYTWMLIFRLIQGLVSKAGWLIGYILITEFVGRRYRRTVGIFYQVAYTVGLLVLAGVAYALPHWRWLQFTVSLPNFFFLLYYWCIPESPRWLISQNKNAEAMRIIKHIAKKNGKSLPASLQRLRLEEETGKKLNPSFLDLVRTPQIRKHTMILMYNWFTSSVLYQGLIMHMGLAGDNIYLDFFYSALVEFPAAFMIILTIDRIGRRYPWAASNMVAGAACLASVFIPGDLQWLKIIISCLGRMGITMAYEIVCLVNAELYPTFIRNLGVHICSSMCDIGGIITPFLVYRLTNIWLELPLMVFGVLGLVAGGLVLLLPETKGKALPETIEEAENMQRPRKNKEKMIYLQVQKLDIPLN
In words: Inhibition of OCT2 (unknown origin) at 10 uM. The class given is ADME.

Data set [5] can be described thus: Volume of distribution at steady state in Beagle dog at 1 mg/kg, iv or 1 mg/kg, po by LC-MS analysis. The data set is classed as ADME, organism-based, Canis lupus familiaris. Conditions: in vivo, read-out: Vdss. In short, it runs like this: (§1)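 Male beagle dogs (n = 3 per route), 10–12 months old, were dosed at 1 mg/kg iv or po in PEG400/ethanol/PBS (7/2/1), fasted overnight to 2 h post-dose. Peripheral venous blood was sampled to 24 h into K2EDTA and plasma frozen at −80 °C. Plasma was quantified by HPLC-MS/MS, with noncompartmental analysis.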

For data set [6], the target named is T2, Monoglyceride lipase (Mus musculus) (UniProt O35678).
T2 sequence (whole entry): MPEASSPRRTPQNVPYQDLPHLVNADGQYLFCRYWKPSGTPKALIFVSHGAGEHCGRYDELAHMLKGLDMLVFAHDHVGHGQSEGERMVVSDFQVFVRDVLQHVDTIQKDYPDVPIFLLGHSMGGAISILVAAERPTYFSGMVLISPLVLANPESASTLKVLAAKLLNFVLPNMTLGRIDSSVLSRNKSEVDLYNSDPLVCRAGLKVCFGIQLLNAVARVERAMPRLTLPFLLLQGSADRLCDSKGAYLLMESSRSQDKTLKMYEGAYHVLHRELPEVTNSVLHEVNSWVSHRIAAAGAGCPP
In words: Inhibition of MGLL in mouse brain membrane homogenates at 0.001 to 10 uM preincubated for 30 mins followed by FP-Rh addition after 30 mins by gel-based ABPP assay. The data set is classed as cell membranes. In short, it runs like this:
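Brain membrane homogenates (1 mg/mL protein) were preincubated with 0.001-10 µM inhibitor or DMSO for 30 min at 37°C, then labelled with 1 µM FP-Rh for 30 min at 25°C. Reactions were quenched in SDS-PAGE loading buffer, run on 10% gels and scanned in-gel. MGLL band intensities were normalised to DMSO (100%).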

A short description of data set [7]: Clearance in Beagle dog at 1 mg/kg, iv or 1 mg/kg, po by LC-MS analysis. The class given is ADME, organism-based, Canis lupus familiaris. Conditions: in vivo. An outline of the steps:
as §1

Data set [8] concerns Rattus norvegicus. The data set is described as follows: In vivo inhibition of MGLL in po dosed Sprague-Dawley rat brain assessed as increase in 2-AG measured at 4 hrs post dose by LC-MS/MS analysis. The data set is classed as functional, organism-based. An outline of the steps:
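Male Sprague Dawley rats, 6–12 weeks old, single oral doses 0.03–10 mg/kg in 0.5% methylcellulose, 5 mL/kg. Killed 4 h post-dose; forebrain section (~100–200 mg) from one hemisphere analysed for 2-AG by LC-MS/MS.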

The subject of data set [9] is Rattus norvegicus. The data set is described as follows: Antinociceptive activity in po dosed Sprague-Dawley rat brain assessed as inhibition of ABHD6 activity measured after 4 hrs post dose in presence of FP-Rh probe by gel-based ABPP assay. The class given is functional. In short, it runs like this:
(§2)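 Male Sprague Dawley rats, 6–12 weeks old, given single oral doses (0.03–10 mg/kg) in 0.5% methylcellulose at 5 mL/kg. Brains were taken 4 h post-dose and forebrain sections excised from one hemisphere. Brain proteome was labeled with FP-Rh (1 µM, 30 min) and analyzed by SDS-PAGE with in-gel fluorescence. Band intensity was normalized to vehicle.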

For the next data set, the species on record is Canis lupus familiaris. In words: Inhibition of ABHD6 in dog brain membrane homogenates at 0.001 to 10 uM preincubated for 30 mins followed by FP-Rh addition after 30 mins by gel-based ABPP assay. The data set is classed as cell membranes. An outline of the steps: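 Dog brain membrane homogenates (1 mg/mL protein) were preincubated with 0.001-10 µM inhibitor or DMSO for 30 min at 37°C. They were then labelled with 1 µM probe (FP-Rh or HT-01) for 30 min at 25°C. Reactions were quenched in SDS-PAGE loading buffer and scanned in-gel. ABHD6 band intensities were normalised to DMSO.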

A short description of data set [10]: Cmax in Sprague-Dawley rat at 5 mg/kg, po by LC-MS analysis. The note with it: in vivo. More on the design: dose 5 mg/kg, route oral. The data set is classed as ADME, organism-based. An outline of the steps:
(§3)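 Rats (n = 3 per route) were dosed at 1 mg/kg iv (70% PEG400 in HPBCD/saline) or 5 mg/kg po (70% PEG400 in 0.5% CMC/saline), fasted overnight to 4 h post-dose. Jugular-catheter blood (~100 µL) was sampled to 24 h into 400 µL acetonitrile to stop esterases. Samples were quantified by HPLC-MS/MS, with noncompartmental analysis.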

In another data set the test system is Mus musculus. The data set is described as follows: In-vivo inhibition of MGLL in ICR mouse brain assessed as target engagement at 5 mg/kg, po measured 4 hrs post dose by gel-based ABPP assay relative to control. More on the design: scale not given: the % may be the effect or the level left. The class given is functional. An outline of the steps:
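Mice received a single 5 mg/kg oral gavage dose. Whole brains were collected 4 h post-dose and target engagement was read by gel-based ABPP with FP-Rh probe.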

Data set [11] can be described thus: Half life in Sprague-Dawley rat at 1 mg/kg, iv by LC-MS analysis. The data set is classed as ADME, organism-based. The note with it: in vivo. An outline of the steps:
as §3

Data set [12] relates to Rattus norvegicus. The data set is described as follows: Antinociceptive activity in Sprague-Dawley rat assessed as reduction in formalin-evoked paw licking duration at 3 mg/kg, po administered 4 hrs prior to formalin challenge and measured between 10 to 30 mins post formalin challenge. The class given is functional, organism-based.
The nature of data set [13]: Tmax in Sprague-Dawley rat at 1 mg/kg, iv or 5 mg/kg, po by LC-MS analysis. The data set is classed as ADME, organism-based. Conditions: in vivo. An outline of the steps: as §3
Data set [14] concerns Rattus norvegicus. The data set is described as follows: Antinociceptive activity in po dosed Sprague-Dawley rat brain assessed as inhibition of CES1c activity measured after 4 hrs post dose in presence of FP-Rh probe by gel-based ABPP assay. The class given is functional. An outline of the steps: as §2

The source made the active and inactive calls.

Consider 1 compound from ChEMBL document CHEMBL4308843, “Identification of ABX-1431, a Selective Inhibitor of Monoacylglycerol Lipase and Clinical Candidate for Treatment of Neurological Disorders” (J Med Chem, 2018).

The ED50 is the dose at which the effect has come halfway, by size or by number of responders. By Cmax is commonly meant the peak of the concentration-time curve. For orientation: half-life means the time needed for the level to fall by half in the phase considered. A word on the Tmax: it is the time from dosing to the highest level.

ATP-dependent translocase ABCB1, sequence (P08183 whole entry): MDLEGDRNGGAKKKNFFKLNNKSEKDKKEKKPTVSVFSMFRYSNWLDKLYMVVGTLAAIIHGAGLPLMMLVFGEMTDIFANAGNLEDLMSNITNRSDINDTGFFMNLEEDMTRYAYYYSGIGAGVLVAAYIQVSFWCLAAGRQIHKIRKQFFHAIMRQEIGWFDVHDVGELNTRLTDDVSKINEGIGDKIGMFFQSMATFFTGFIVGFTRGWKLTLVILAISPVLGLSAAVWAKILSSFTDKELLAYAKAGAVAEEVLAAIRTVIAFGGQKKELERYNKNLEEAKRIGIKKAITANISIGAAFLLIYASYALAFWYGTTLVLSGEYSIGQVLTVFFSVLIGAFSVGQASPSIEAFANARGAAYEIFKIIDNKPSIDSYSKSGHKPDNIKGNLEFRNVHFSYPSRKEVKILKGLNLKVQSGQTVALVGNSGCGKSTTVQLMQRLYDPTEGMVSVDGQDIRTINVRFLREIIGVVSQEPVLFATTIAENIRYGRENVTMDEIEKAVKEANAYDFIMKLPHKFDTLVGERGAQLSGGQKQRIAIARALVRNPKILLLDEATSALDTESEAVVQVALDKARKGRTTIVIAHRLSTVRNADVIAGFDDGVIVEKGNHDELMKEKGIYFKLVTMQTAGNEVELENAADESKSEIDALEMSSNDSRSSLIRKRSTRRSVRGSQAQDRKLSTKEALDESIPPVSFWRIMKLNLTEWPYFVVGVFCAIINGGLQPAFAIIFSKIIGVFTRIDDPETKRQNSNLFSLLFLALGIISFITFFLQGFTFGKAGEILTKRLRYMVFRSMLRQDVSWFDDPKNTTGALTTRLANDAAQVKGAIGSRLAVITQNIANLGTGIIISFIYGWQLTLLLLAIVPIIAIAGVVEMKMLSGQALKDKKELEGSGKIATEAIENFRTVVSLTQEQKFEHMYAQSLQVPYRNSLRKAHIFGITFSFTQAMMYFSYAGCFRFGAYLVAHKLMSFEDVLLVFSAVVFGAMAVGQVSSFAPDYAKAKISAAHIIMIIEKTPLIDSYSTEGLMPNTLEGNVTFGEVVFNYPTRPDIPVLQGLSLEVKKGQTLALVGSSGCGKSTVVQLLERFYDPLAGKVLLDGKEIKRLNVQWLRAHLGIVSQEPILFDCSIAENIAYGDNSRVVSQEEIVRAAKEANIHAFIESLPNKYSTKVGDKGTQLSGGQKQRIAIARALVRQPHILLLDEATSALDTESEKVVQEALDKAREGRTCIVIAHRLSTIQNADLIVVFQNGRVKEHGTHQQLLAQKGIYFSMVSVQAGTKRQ

In the case of `O=C(OC(C(F)(F)F)C(F)(F)F)N1CCN(Cc2ccc(C(F)(F)F)cc2N2CCCC2)CC1` [ELCUBRAGISTAT], the Stability entry in [1] is reported as “Unstable”. The “inhibition (INH)” value in data set [2] and in data set [4] was “Not Active” in each case. In addition, the Activity entry is on record as “Non-Toxic” in the data set on Rattus norvegicus [3] and 100% in the data set on Mus musculus. In addition, the Vd in [5] turned out to be 1.2 L/kg. For the same compound, the inhibition entry (in data set [6]; in the data set listed under Canis lupus familiaris) was “Active” in each case. For the same compound, in data set [7], the clearance amounted to 6.3 mL/min/kg. In addition, the inhibition result in the data set on Rattus norvegicus [8] is “Dose-dependent effect”. Also, the ED50 with Rattus norvegicus [9] came out at 2.9 mg/kg; with Rattus norvegicus [14], 1.2 mg/kg. In data set [10], this compound registered a Cmax of 688 nM. The compound further had a half-life in [11] of 3.6 h. Besides, in the data set with Rattus norvegicus [12], the outcome was Active. In data set [13], the Tmax is 8 h.
